An excerpt weighted towards active compounds, which were near 3.2% of everything screened.
NR2E3 ag-1: human photoreceptor-specific nuclear receptor agonism. CHO-S Gal4-NCOR/VP16-NR2E3 two-hybrid, luciferase. actives 0.35% (n = 360,000). inhibition of corepressor binding, % at 3.98 µM. Q9Y5X4. AID 602229;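 active means inhibition above the mean of all tested compounds plus 3 SD, cut at about 70% in these data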;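 further: 0% = DMSO with NR2E3 transfected cells and 100% = cells lacking NR2E3 construct; higher means lower luciferase signal from less NR2E3 corepressor binding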
SMARCA2 activ: activators of SMARCA2 function. MG213 cells, MMTV-luciferase reporter, dexamethasone, overnight. activation, % at 9.1 µM. actives 1% (n = 370,000). AID 652017; in the data active means activation above about 7.8%;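 further: 0% = vehicle wells and 100% = reference activator wells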
GASC-1 inh: human JMJD2C demethylase inhibition; Q9H3R0; GST-JMJD2C(1-420) H3K9me3 demethylation, DELFIA europium; inhibition, % at 2.35 µM; actives 0.069% (n = 330,000); AID 2099;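 active means more than half of a compound's replicate wells show inhibition beyond 50%, single wells judged on their own value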;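 further: signal counts dimethyl H3K9 product captured on neutravidin plate; 0% = median of DMSO wells and 100% = 0.3 times that DMSO median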
Target sequence (Q9H3R0 1-420 limits assumed): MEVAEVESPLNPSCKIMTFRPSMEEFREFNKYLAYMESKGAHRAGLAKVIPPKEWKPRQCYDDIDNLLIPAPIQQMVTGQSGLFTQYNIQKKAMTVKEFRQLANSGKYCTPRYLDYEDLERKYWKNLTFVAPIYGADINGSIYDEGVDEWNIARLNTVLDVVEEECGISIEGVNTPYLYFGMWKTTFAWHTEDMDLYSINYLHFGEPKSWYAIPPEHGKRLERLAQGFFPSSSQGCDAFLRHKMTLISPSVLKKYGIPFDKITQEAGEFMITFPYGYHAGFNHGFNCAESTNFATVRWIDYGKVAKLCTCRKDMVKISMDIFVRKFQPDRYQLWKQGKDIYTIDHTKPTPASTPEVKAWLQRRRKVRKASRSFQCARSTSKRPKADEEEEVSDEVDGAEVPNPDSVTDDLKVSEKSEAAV
DAX1 inh-1: NR0B1 (DAX1) inhibition; P51843; HEK293 Gal4-DAX1 luciferase reporter, luminescence; inhibition, % at 6.75 µM; actives 0.99% (n = 340,000);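 active means inhibition above the mean over all tested compounds plus 3 SD, cut at about 4.2% in these data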;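 further: 0% = DAX1-transfected cells with DMSO and 100% = empty-vector control cells with DMSO; inhibition shows as a rise in luminescence from relieved DAX1 repression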
Target sequence (P51843 207-470 limits assumed): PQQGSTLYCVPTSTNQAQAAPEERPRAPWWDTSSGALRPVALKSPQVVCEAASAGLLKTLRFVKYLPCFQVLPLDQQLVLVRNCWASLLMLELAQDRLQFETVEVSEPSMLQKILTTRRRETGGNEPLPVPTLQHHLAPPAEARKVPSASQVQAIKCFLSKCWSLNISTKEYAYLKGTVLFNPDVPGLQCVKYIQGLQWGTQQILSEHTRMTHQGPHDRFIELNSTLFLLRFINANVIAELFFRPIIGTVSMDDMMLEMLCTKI
DAX1 inh-2: DAX1 (NR0B1) inhibition, primary screen; inhibition, % at 6.8 µM; HEK293T StAR-luciferase reporter, SF-1/DAX-1 repression relief; actives 1.1% (n = 370,000); AID 652010;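 active means inhibition above the mean over all tested compounds plus 3 SD, cut at about 3.6% in these data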;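 further: 0% = DAX-1 cells with DMSO and 100% = cells lacking DAX-1 with DMSO; higher inhibition means more luminescence from relief of DAX-1 repression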
NR2E3 ag-2: agonists of human nuclear receptor NR2E3; Q9Y5X4; actives 0.12% (n = 320,000); AID 2300; GST-NR2E3/biotin-RetCOR TR-FRET, 1536-well; inhibition of corepressor binding, % at 4.78 µM;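 active means percent inhibition above the cutoff of mean plus 3 SD of all tested compounds, set per screening campaign, cut at about 20% in these data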;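 further: 0% = DMSO wells and 100% = biotin wells as full block of FRET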
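Test system – NR2E3–RetCOR corepressor complex · Quantity – NR2E3 fusion 1.35 nM · Buffer or medium – Tris pH 7.5 · Incubation – Compound–protein incubation for 5 h at 4 °C · Technique – TR-FRET, Eu(K)-anti-GST donor, streptavidin-D2 acceptor, ex 340, em 617/671 nm · Evaluation – percent inhibition of 671/617 nm emission ratio versus biotin and DMSO controls · Plate – 1536-well format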
The depositor's hits bear a star; nt = no result shown; ! = not active in a repeat.

SMILES | NR2E3 ag-1 | SMARCA2 activ | GASC-1 inh | DAX1 inh-1 | DAX1 inh-2 | NR2E3 ag-2
CC(=Nc1ccccc1)C1=C(O)CCCC1=O | -1 | 2 | -20 | 5.2* | 0 | 3
Cc1cc(NC(=O)CSc2nnc(Cc3ccccc3)o2)no1 | 3 | -1 | 0 | 5.1* | 0 | 2
COc1ccccc1NC(=O)COC(=O)c1[nH]c(=O)[nH]c(=O)c1N | 10 | -3 | 53* | 0 | 0 | nt
COc1ccc(-c2noc(-c3ccc(Cl)cc3)n2)cc1 | nt | nt | -2 | nt | nt | -2
COc1ccccc1OCc1cc(C(=O)N(C)CCC2CCOCC2)no1 | -78 | 7 | nt | 3 | 3.9* | nt
COc1ccc(Oc2c(Cl)cnn(C3c4ccccc4-c4ccccc43)c2=O)cc1 | nt | -3 | nt | nt | -2 | nt
CCn1c(Cc2cccs2)nnc1SCC(=O)c1ccc(Cl)cc1 | nt | 5 | nt | nt | 1 | nt
Cc1noc(C)c1S(=O)(=O)N1CCN(S(=O)(=O)c2ccccc2C#N)CC1 | -24 | -1 | 9 | 7.8* | 0 | 1
COc1ccccc1C(=O)Nc1ccc2c(c1)OCO2 | -89 | 3 | 43 | 2 | 3 | -1
O=C(Nc1nc2ccccc2s1)c1ccc(Cl)s1 | -135 | 6 | 1 | 6.5* | 4.0* | 7
Cc1cc2nc(/C=C/c3nc4cc(C)c(C)cc4[nH]3)[nH]c2cc1C | -24 | 5 | -23 | 0 | 0 | -5
O=C(NC1=NC2(C=C3CCCCC3n3c(=O)n(-c4ccccc4)c(=O)n32)CN1CC1CC1)c1ccccc1 (stereo not drawn) | nt | -2 | nt | nt | 0 | nt
Cc1onc(-c2c(F)cccc2Cl)c1C(=O)NC1CC1 | -8 | 0 | 33 | 0 | 1 | 6
CN1CCN(C(=S)Nc2cc([N+](=O)[O-])ccc2Cl)CC1 | 3 | -1 | 3 | 5.3* | 0 | -2
CN(c1ccccc1)S(=O)(=O)c1cccc(NC(=O)CSc2nnc(N)s2)c1 | 20 | -4 | 10 | -1 | -1 | -3
CCOc1ccc(NC(=O)CN(C)C(=O)c2cc(S(=O)(=O)N3CCCCCC3)ccc2OC)cc1OCC | -6 | 0 | 6 | 0 | 3.9* | 1
N#CCCn1cc(/C=C/C(=O)O)c(-c2ccc(F)cc2)n1 | -5 | 2 | -12 | 5.4* | 2 | 3
CC(CNc1nc2ccc(Cl)cc2n2cnnc12)c1ccccc1 (stereo not drawn) | -11 | 0 | -9 | 5.5* | 0 | 2
NC(=O)CSc1nc(C2CC2)nc2sc3c(c12)CCCC3 | -52 | 5 | -4 | 5.6* | 1 | 3
O=C(NCCc1ccccc1F)C1C(=O)Nc2ccccc2C(=O)N1C1CCCCC1 (stereo not drawn) | nt | -4 | nt | nt | 0 | nt
COc1ccc(-c2ccn(-c3cccc(F)n3)n2)cc1 | -57 | 5 | nt | 1 | 1 | nt
[O-][n+]1ccc(C(O)c2ccccc2)cc1 (stereo not drawn) | 6 | 3 | 1 | 5.1* | 0 | 5
O=C(NCc1cccs1)c1nc(-c2cccs2)no1 | -47 | 0 | -2 | 4.3* | 1 | 2
Cn1c(SC2CCCC2)nnc1-c1ccco1 | nt | 0 | nt | nt | 1 | nt
COc1cc2c(c(OC)c1OC)-c1ccc(NC(=O)c3ccc(F)cc3)c(=O)cc1[C@@H](NC(C)=O)CC2 | -24 | -2 | -3 | -1 | 0 | 1
SMILES | NR2E3 ag-1 | SMARCA2 activ | GASC-1 inh | DAX1 inh-1 | DAX1 inh-2 | NR2E3 ag-2
O=C(CN1C(=O)CCC1=O)NC(=O)NC1CCCC1 | -11 | -1 | 8 | 4.6* | 1 | -4
COc1ccc(N(CC(=O)NN=C2CCN(C)CC2)S(=O)(=O)c2ccccc2)c(OC)c1 | -11 | -2 | 20 | 0 | 0 | 0
CCOC(=O)Cc1nc(N2CCN(CCO)CC2)c2c(C)c(C(=O)OCC)sc2n1 | nt | -6 | nt | nt | 1 | nt
CCOc1ccc(CCNC(=O)COC(=O)c2cccc(S(=O)(=O)N(C)C)c2)cc1OCC | -16 | 1 | nt | 1 | -2 | nt
CC(=O)c1ccc(NC(=O)C(C)N(C)CC(=O)Nc2ccc(Cl)cc2)cc1 (stereo not drawn) | 8 | -4 | -26 | -1 | -2 | 0
Cc1ccc(S(=O)(=O)N(C)CC(=O)NCC(=O)Nc2ccc(F)c(F)c2F)cc1 | -28 | -3 | 2 | 4.7* | -1 | nt
COc1ccccc1/C=N\NC(=O)c1cccc(S(=O)(=O)N(C)C)c1 | nt | -4 | nt | nt | 0 | nt
CCO[C@@H]1OC(C(=O)NC2CC2)=C[C@H](c2c[nH]c3ccccc23)[C@H]1CCCO | 7 | 1 | 52* | 0 | 0 | 0
O=C(NCc1ccco1)C1CCCN(S(=O)(=O)c2ccccc2F)C1 (stereo not drawn) | nt | -2 | nt | nt | 0 | nt
N#Cc1ccc(Cn2ccc3ccc(-c4ccc5ccn(Cc6ccc(C#N)cc6)c5c4)cc32)cc1 | nt | -1 | nt | nt | -1 | nt
Cn1c2c(c(=O)n(C)c1=O)CN(CCCN1CCOCC1)CN2 | -11 | -4 | 53* | 3 | -1 | -2
CC(C(=O)NCC1CCCO1)c1ccc([N+](=O)[O-])cc1 (stereo not drawn) | 26 | 0 | -45 | 5.0* | 0 | 0
Cc1[nH]n(-c2ccccc2)c(=O)c1/C=N/N(c1ccccc1)c1ccccc1 | 5 | -3 | 8 | 0 | 0 | -6
O=S1(=O)c2ccc(N3CCN(Cc4ccccc4F)CC3)cc2Oc2ccccc2CN1Cc1cn(Cc2ccc(F)cc2)nn1 | nt | 1 | nt | nt | -1 | nt
CCN(CC)c1ccc(NC(=O)c2ccco2)cc1 | -133 | 4 | -4 | 1 | 4.1* | -11
CC1(C)CC(=O)/C(=N/Nc2ccc(Cl)cc2)CO1 | -117 | 4 | -9 | 4.5* | 3 | 0
COc1cccc(-n2nnc3c(=O)n(Cc4ccccc4F)cnc32)c1 | -54 | -2 | 92* | 1 | -1 | 4
COC(=O)c1ccc2nc(C3CCCCC3)c(Cc3ccccc3C(F)(F)F)n2c1 | -2 | 2 | nt | nt | 3.6* | nt
O=C(c1cccs1)n1nc(-c2ccccc2)nc1NCc1ccco1 | -8 | 4 | 1 | 0 | 0 | 2
Nc1c(-c2cccs2)cnc2c(-c3ccc(F)cc3)cnn12 | -168 | 4 | -20 | 2 | 3 | 0
Cc1cccc(NC(=O)c2c(O)c3ccccc3[nH]c2=O)c1 | -32 | -2 | -5 | 0 | 1 | -1
CC1CCCCN1C(=O)Nc1ccccc1Cl (stereo not drawn) | -40 | 0 | 5 | 5.1* | 0 | 5
O=C(O)c1ccc(/C=N/Nc2ncc(Cl)cc2Cl)cc1 | -48 | 0 | -2 | 6.5* | 0 | 0
C/C(=N\NC(=O)c1cc2ccccc2cc1O)c1cccs1 | -190 | 4 | -11 | 1 | 1 | -2
CC(C)(C)c1ccc(NC(=O)Nc2ccc(F)cc2)cc1 | -105 | -1 | -9 | nt | 3.6* | 1

Compound activity as filed in PubChem.
